Assay [1] deals with T1, Glyceraldehyde-3-phosphate dehydrogenase, glycosomal (Trypanosoma cruzi, UniProt P22513). Put plainly: Non-competitive inhibition of Trypanosoma cruzi recombinant glycosomal GAPDH expressed in Escherichia coli assessed as dissociation constant for binary enzyme-inhibitor complex using NAD+ substrate by Lineweaver-Burk plot method. In short, it runs like this: (§1)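 Inhibition type and Ki/αKi were determined against each substrate (G-3-P or NAD+), varying that substrate at 3 or 4 inhibitor concentrations. Conditions were otherwise those of the 340 nm NADH assay: 20 nM recombinant GAPDH, pH 7.5 triethanolamine buffer, 25 °C. Double-reciprocal plots were used, with parameters fitted in an enzyme-kinetics module. Means are of ≥3 experiments.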

Assay [2] deals with T1, Glyceraldehyde-3-phosphate dehydrogenase, glycosomal. Put plainly: Non-competitive inhibition of Trypanosoma cruzi recombinant glycosomal GAPDH expressed in Escherichia coli assessed as dissociation constant for ternary enzyme-substrate-inhibitor complex using NAD+ substrate by Lineweaver-Burk plot method. In short, it runs like this:
as §1

Assay [3] has the same target. Put plainly: Non-competitive inhibition of Trypanosoma cruzi recombinant glycosomal GAPDH expressed in Escherichia coli assessed as dissociation constant for binary enzyme-inhibitor complex using D-glyceraldehyde-3-phosphate substrate by Lineweaver-Burk plot method. In short, it runs like this: as §1
The target is the same in assay [4]. Put plainly: Non-competitive inhibition of Trypanosoma cruzi recombinant glycosomal GAPDH expressed in Escherichia coli assessed as dissociation constant for ternary enzyme-substrate-inhibitor complex using D-glyceraldehyde-3-phosphate substrate by Lineweaver-Burk plot method. In short, it runs like this: as §1
Assay [5] has the same target. The experiment in a line: Inhibition of Trypanosoma cruzi recombinant glycosomal GAPDH expressed in Escherichia coli using GAPDH and D-glyceraldehyde-3-phosphate. In short, it runs like this: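 Recombinant T. cruzi GAPDH (20 nM; E. coli-expressed, purified by hydrophobic then cation-exchange chromatography) assayed at 25 °C in triplicate. Buffer: 100 mM triethanolamine-HCl pH 7.5, 1 mM EDTA, 1 mM 2-mercaptoethanol, 30 mM arsenate, 400 µM NAD+, 300 µM G-3-P. NADH formation read at 340 nm for 8 min. Initial rates give % inhibition; IC50 from ≥5 inhibitor concentrations by nonlinear regression.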

Assay [6] addresses Glyceraldehyde-3-phosphate dehydrogenase, glycosomal (Trypanosoma cruzi) (UniProt P22513). Put plainly: Inhibition of Trypanosoma cruzi recombinant glycosomal GAPDH expressed in Escherichia coli using GAPDH and D-glyceraldehyde-3-phosphate in presence of 0.01% Triton X-100. In short, it runs like this: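 Assay as for the standard GAPDH rate measurement: 20 nM recombinant enzyme, triethanolamine-HCl pH 7.5 with EDTA, 2-mercaptoethanol, arsenate, 400 µM NAD+ and 300 µM G-3-P, 25 °C, NADH followed at 340 nm. Triton X-100 was added to 0.01% final, from a freshly made 1% (v/v) stock in triethanolamine buffer, to test for nonspecific inhibition.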

Molecules are shown by their SMILES. Active and inactive are the calls of the source. The calls are words filed in the database; no cut-off is given here.

T1 sequence (P22513 whole entry): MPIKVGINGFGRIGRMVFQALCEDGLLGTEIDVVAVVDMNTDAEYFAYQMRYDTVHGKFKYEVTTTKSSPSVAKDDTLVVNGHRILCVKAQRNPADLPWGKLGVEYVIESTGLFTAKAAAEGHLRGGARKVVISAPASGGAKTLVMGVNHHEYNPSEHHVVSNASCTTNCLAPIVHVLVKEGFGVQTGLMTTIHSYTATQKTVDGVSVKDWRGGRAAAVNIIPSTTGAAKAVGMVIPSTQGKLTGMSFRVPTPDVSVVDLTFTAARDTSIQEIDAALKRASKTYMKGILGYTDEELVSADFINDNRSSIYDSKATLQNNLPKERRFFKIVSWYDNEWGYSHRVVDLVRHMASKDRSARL
Chain of Glyceraldehyde-3-phosphate dehydrogenase, glycosomal (Trypanosoma cruzi) (P22513 whole entry): as above

On to `CCCCCCCCCCCCc1cccc(O)c1C(=O)O`, for which the Ki is 5 µM in assay [1], 43 µM in assay [2], 4 µM in assay [3] and 38 µM in assay [4]. For the same molecule, in assay [5], the IC50 was determined as 55 µM. Also, the inhibition result in assay [6] was “Active”.
`C=CC/C=C\C/C=C\CCCCCCCc1cccc(O)c1C(=O)O` [ANACARDIC ACID]: the Ki is 4 µM in assay [1], 6 µM in assay [2], 2 µM in assay [3] and 4 µM in assay [4]. Also, the IC50 in assay [5] came to 28 µM. Also, in assay [6], the inhibition entry is “Active”.
Regarding `CCOC(=O)c1c(O)cccc1CCCCCCCCCCO`, in assay [5], the IC50 is more than 250 µM.
Still for that read-out and setting: the result for `O=CCCCCCCCc1cccc(O)c1C(=O)O` reads more than 250 µM; that for `CCCCCCCCCCCCc1cccc(O)c1C(=O)OCC`, 215 µM.
Still for that read-out and setting: the result for `CCOC(=O)c1c(C=CCCCCOC2CCCCO2)cccc1OC` (mixture of isomers) reads more than 300 µM.
Turning to `CCOC(=O)c1c(CCCCCCCCOC2CCCCO2)cccc1OC` (configuration not stated), the IC50 in assay [5] is more than 250 µM.
On the same count and under the same terms, under `CCOC(=O)c1c(C=CCCCCCCCCOC2CCCCO2)cccc1OC` (mixture of isomers) stands more than 300 µM.
Same read-out and setting: the result for `CCOC(=O)c1c(O)cccc1CCCCCCCCO` reads more than 250 µM.
With `O=C(O)c1c(O)cccc1CCCCCCCCCCO`, the IC50 in assay [5] came to 240 µM.
Same read-out and setting: under `O=C(O)c1c(O)cccc1CCCCCCO` stands more than 250 µM.
Same read-out and setting: the result for `CCOC(=O)c1c(CCCCCCOC2CCCCO2)cccc1OC` (configuration not stated) reads more than 250 µM; that for `CCCCCCCCCCC=Cc1cccc(OC)c1C(=O)OCC` (mixture of isomers), more than 300 µM.
`CCOC(=O)c1c(C=CCCCCCCOC2CCCCO2)cccc1OC` (mixture of isomers): the IC50 in assay [5] is more than 300 µM.
Take `CCCCCCCCCCCCc1cccc(OC)c1C(=O)OCC`: the concentration for half-maximal inhibition (IC50) in assay [5] is more than 250 µM.
The same measure, in the same setting: the result for `CCCCCCCCCc1cccc(O)c1C(=O)O` reads 200 µM; that for `CCOC(=O)c1c(O)cccc1CCCCCCO`, more than 250 µM.
The same measure, in the same setting: the result for `O=C(O)c1c(O)cccc1CCCCCCCCO` reads more than 250 µM; that for `CCCCCCCCCc1cccc(O)c1C(=O)OCC`, more than 250 µM; that for `CCCCCCCCCc1cccc(OC)c1C(=O)OCC`, more than 250 µM.
Same read-out and setting: under `CCCCCCCC=Cc1cccc(OC)c1C(=O)OCC` (mixture of isomers) stands more than 300 µM; under `CCOC(=O)c1c(CCCCCCCCCCOC2CCCCO2)cccc1OC` (configuration not stated), more than 250 µM.

What is called Ki is a measure of affinity in units of concentration, obtained from inhibition or displacement. By IC50 is commonly meant the concentration that inhibits the measured activity by half.

The record behind these values is ChEMBL document CHEMBL1781931, “Anacardic acid derivatives as inhibitors of glyceraldehyde-3-phosphate dehydrogenase from Trypanosoma cruzi” (Bioorg Med Chem, 2008).
